One block for each compound: values may come before it.
Assays:
OmpG = OmpG (Escherichia coli, UniProt P76045, D245C); assay: biochemical; assay type: binding, E. coli; settings: for p (Hill coefficient): four-parameter Hill fit; for p (Hill coefficient) / Kd: pH 7.4, 24°C; for rmax: maximum anisotropy at detergent concentrations above the CMC; for Rh max: maximum hydrodynamic radius of the proteomicelle; for Kd: read-out: Kd (apparent dissociation constant), midpoint of dose-dependent dissociation phase; for Dr slow: rotational diffusion coefficient under solvation conditions
Sequence of OmpG (P76045 22-301 D245C): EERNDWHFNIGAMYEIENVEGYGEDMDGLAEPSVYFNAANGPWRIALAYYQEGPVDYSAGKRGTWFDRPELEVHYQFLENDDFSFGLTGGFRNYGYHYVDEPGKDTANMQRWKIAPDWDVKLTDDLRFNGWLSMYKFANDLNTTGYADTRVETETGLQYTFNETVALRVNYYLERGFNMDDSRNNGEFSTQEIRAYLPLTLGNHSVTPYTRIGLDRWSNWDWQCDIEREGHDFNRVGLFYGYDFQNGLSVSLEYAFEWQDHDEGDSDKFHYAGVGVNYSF

FhuA ΔC/Δ5L = FhuA ΔC/Δ5L (Escherichia coli, UniProt P06971, DEL561-566/INS560[…], form not given); assay type: binding, E. coli; settings: for q (slope factor or transition steepness): calculated at the midpoint of the dissociation phase; for ΔRh: decrease in hydrodynamic radius as a result of detergent desolvation; for p (Hill coefficient): four-parameter Hill fit; for p (Hill coefficient) / rmax / rmin / Kd: 200 mM NaCl, 50 mM HEPES; for p (Hill coefficient) / Kd: pH 7.4, 24°C; for rmax: maximum anisotropy at detergent concentrations above the CMC; for rmax / rmin: pH 7.4; for Rh max: maximum hydrodynamic radius of the proteomicelle; for rmin: minimum anisotropy, extrapolated for the lowest detergent concentration; for Kd: read-out: Kd (apparent dissociation constant), midpoint of dose-dependent dissociation phase; for Dr fast: rotational diffusion coefficient under desolvation conditions; for ΔG: ΔG = RT ln Kd
Sequence of FhuA ΔC/Δ5L (P06971 194-747, stated change not applied): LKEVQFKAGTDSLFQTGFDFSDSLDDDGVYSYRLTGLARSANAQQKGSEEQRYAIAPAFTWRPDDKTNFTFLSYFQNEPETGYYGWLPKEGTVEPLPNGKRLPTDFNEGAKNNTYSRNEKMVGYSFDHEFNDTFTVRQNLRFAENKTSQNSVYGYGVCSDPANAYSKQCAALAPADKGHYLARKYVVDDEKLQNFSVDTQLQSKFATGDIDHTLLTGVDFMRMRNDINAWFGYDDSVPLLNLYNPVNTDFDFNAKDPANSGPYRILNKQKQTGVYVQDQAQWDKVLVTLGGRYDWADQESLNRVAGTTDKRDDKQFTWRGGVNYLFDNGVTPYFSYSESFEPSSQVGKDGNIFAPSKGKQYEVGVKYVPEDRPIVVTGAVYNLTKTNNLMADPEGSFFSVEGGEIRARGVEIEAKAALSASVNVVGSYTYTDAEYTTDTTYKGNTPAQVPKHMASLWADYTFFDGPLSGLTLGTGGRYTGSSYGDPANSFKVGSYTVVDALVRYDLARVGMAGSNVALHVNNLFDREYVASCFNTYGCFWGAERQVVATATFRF

FhuA ΔC/Δ5L_25N = FhuA ΔC/Δ5L_25N (Escherichia coli, UniProt P06971); assay type: binding, E. coli; settings: for rmax: maximum anisotropy at detergent concentrations above the CMC; for rmax / rmin: pH 7.4; for rmin: minimum anisotropy, extrapolated for the lowest detergent concentration; for Dr fast: rotational diffusion coefficient under desolvation conditions; for Dr slow: rotational diffusion coefficient under solvation conditions
Sequence of FhuA ΔC/Δ5L_25N (P06971 194-747, stated change not applied): as above

FhuA ΔC/Δ7L_30N = FhuA ΔC/Δ7L_30N (Escherichia coli, UniProt P06971); assay type: binding, E. coli; settings: for rmax: maximum anisotropy at detergent concentrations above the CMC; for rmax / rmin: pH 7.4; for rmin: minimum anisotropy, extrapolated for the lowest detergent concentration; for Dr fast: rotational diffusion coefficient under desolvation conditions; for Dr slow: rotational diffusion coefficient under solvation conditions
Sequence of FhuA ΔC/Δ7L_30N (P06971 194-747, stated change not applied): as above

SELENOK U92C = target: T1, SELENOK U92C (Homo sapiens, UniProt Q9Y6D0, U92C); assay: steady-state FP anisotropy, DDM desolvation of SELENOK U92C; assay type: binding; settings: solubilized in 1.3 mM DDM
T1 sequence (Q9Y6D0 2-94 U92C): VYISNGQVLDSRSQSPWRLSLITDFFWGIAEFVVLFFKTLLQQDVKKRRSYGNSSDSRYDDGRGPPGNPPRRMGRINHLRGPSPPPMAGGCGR
Procedure, shortened: (§1)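 Human proteins expressed as MBP fusions and purified in 1.3 mM DDM, which was the starting detergent concentration. Each was labelled with Texas Red C2 maleimide on its single accessible cysteine (C92 in SELENOK, C174 in SELENOS). Samples were diluted in wells with DDM buffers to 200 nM protein in 200 mM NaCl, 50 mM HEPES pH 7.4, 24°C. FP read at […] after 15 min equilibration; 24 h endpoints at 4°C. rmin extrapolated to lowest DDM.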

SELENOS U188S = target: T2, SELENOS U188S (Homo sapiens, UniProt Q9BQE4); assay: steady-state FP anisotropy, DDM desolvation of SELENOS U188S; assay type: binding; settings: solubilized in 1.3 mM DDM
T2 sequence (Q9BQE4 with tags, fused parts or gaps): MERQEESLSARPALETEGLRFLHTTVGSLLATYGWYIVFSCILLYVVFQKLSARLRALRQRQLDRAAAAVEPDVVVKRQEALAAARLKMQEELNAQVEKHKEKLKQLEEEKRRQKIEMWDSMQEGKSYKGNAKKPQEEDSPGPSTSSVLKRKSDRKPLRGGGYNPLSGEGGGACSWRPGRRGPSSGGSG
Procedure, shortened: as §1

α-helical proteins = assay: FP anisotropy, DDM proteomicelles of the α-helical proteins; assay type: binding, Homo sapiens; settings: 200 mM NaCl, 50 mM HEPES, pH 7.4, 24°C
Procedure, shortened: as §1

[1] = in water; ref Anatrace, [29], [63]; cited from earlier work
[2] = 200 mM NaCl, 50 mM HEPES, pH 7.4
[3] = calculated at the midpoint of the dissociation phase
[4] = decrease in hydrodynamic radius as a result of detergent desolvation
[5] = four-parameter Hill fit, 200 mM NaCl, 50 mM HEPES, pH 7.4, 24°C
[6] = maximum hydrodynamic radius of the proteomicelle
[7] = read-out: Kd (apparent dissociation constant), midpoint of dose-dependent dissociation phase, 200 mM NaCl, 50 mM HEPES, pH 7.4, 24°C

SMILES: C[C@H](CCC(=O)NCCC[N+](C)(C)CCCS(=O)(=O)[O-])[C@H]1CC[C@H]2[C@@H]3[C@H](O)C[C@@H]4C[C@H](O)CC[C@]4(C)[C@H]3C[C@H](O)[C@]12C [CHAPS]
p (Hill coefficient) (OmpG; 200 mM NaCl, 50 mM HEPES): ~1.6 | rmax (OmpG; [2]): 0.318 ± 0.002 | Rh max (OmpG): 2.5 nm | Kd (OmpG; 200 mM NaCl, 50 mM HEPES): < 0.6 mM | Dr slow (OmpG): 1.0 ± 0.1 10^7 s^−1 | q (slope factor or transition steepness) (FhuA ΔC/Δ5L): 0.015 mM⁻¹ | ΔRh (FhuA ΔC/Δ5L): 0.77 ± 0.18 nm | p (Hill coefficient) (FhuA ΔC/Δ5L): 1.7 ± 0.6 | rmax (FhuA ΔC/Δ5L): 0.292 ± 0.004 | Rh max (FhuA ΔC/Δ5L): 2.2 nm | rmin (FhuA ΔC/Δ5L): 0.172 ± 0.048 | Kd (FhuA ΔC/Δ5L): 3.3 ± 1.8 mM | Dr fast (FhuA ΔC/Δ5L): 1.5 ± 0.1 10^7 s^−1 | ΔG (FhuA ΔC/Δ5L): -3.4 ± 0.5 kcal/mol | rmax (FhuA ΔC/Δ5L_25N; 200 mM NaCl, 50 mM HEPES): ~0.17 | rmin (FhuA ΔC/Δ5L_25N; 200 mM NaCl, 50 mM HEPES): ~0.15 | Dr fast (FhuA ΔC/Δ5L_25N): ~6.6 10^7 s^−1 | Dr slow (FhuA ΔC/Δ5L_25N): ~5.2 10^7 s^−1 | rmax (FhuA ΔC/Δ7L_30N; 200 mM NaCl, 50 mM HEPES): ~0.17 | rmin (FhuA ΔC/Δ7L_30N; 200 mM NaCl, 50 mM HEPES): ~0.16 | Dr fast (FhuA ΔC/Δ7L_30N): ~6.0 10^7 s^−1 | Dr slow (FhuA ΔC/Δ7L_30N): ~5.2 10^7 s^−1

SMILES: OC[C@H]1O[C@H](O[C@H]2[C@H](O)[C@@H](O)[C@H](OCCCCC3CCCCC3)O[C@@H]2CO)[C@H](O)[C@@H](O)[C@@H]1O [CYMAL-4, 4-cyclohexyl-1-Butyl-β-D-maltoside]
q (slope factor or transition steepness) (OmpG; [3]): 0.25 mM⁻¹ | ΔRh (OmpG; [4]): 1.2 ± 0.1 nm | p (Hill coefficient) (OmpG; 200 mM NaCl, 50 mM HEPES): 6.7 ± 0.1 | rmax (OmpG; [2]): 0.326 ± 0.001 | Rh max (OmpG): 2.6 nm | rmin (OmpG; minimum anisotropy, extrapolated for the lowest detergent concentration, 200 mM NaCl, 50 mM HEPES, pH 7.4): 0.163 ± 0.001 | Kd (OmpG; 200 mM NaCl, 50 mM HEPES): 4.6 ± 0.1 mM | Dr fast (OmpG; rotational diffusion coefficient under desolvation conditions): 5.8 ± 0.1 10^7 s^−1 | Dr slow (OmpG): 0.90 ± 0.01 10^7 s^−1 | ΔG (OmpG; ΔG = RT ln Kd): -3.2 ± 0.1 kcal/mol | q (slope factor or transition steepness) (FhuA ΔC/Δ5L): 0.38 mM⁻¹ | ΔRh (FhuA ΔC/Δ5L): 1.7 ± 0.1 nm | p (Hill coefficient) (FhuA ΔC/Δ5L): 3.7 ± 0.1 | rmax (FhuA ΔC/Δ5L): 0.367 ± 0.001 | Rh max (FhuA ΔC/Δ5L): 3.6 nm | rmin (FhuA ΔC/Δ5L): 0.242 ± 0.001 | Kd (FhuA ΔC/Δ5L): 5.3 ± 0.1 mM | Dr fast (FhuA ΔC/Δ5L): 2.6 ± 0.1 10^7 s^−1 | Dr slow (FhuA ΔC/Δ5L; rotational diffusion coefficient under solvation conditions): 0.36 ± 0.01 10^7 s^−1 | ΔG (FhuA ΔC/Δ5L): -3.1 ± 0.1 kcal/mol | q (slope factor or transition steepness) (FhuA ΔC/Δ5L_25N; [3]): 0.28 mM⁻¹ | ΔRh (FhuA ΔC/Δ5L_25N; [4]): 1.4 ± 0.1 nm | p (Hill coefficient) (FhuA ΔC/Δ5L_25N; [5]): 5.2 ± 0.3 | rmax (FhuA ΔC/Δ5L_25N; 200 mM NaCl, 50 mM HEPES): 0.341 ± 0.001 | Rh max (FhuA ΔC/Δ5L_25N; [6]): 2.9 nm | rmin (FhuA ΔC/Δ5L_25N; 200 mM NaCl, 50 mM HEPES): 0.166 ± 0.001 | Kd (FhuA ΔC/Δ5L_25N; [7]): 5.7 ± 0.1 mM | Dr fast (FhuA ΔC/Δ5L_25N): 5.6 ± 0.1 10^7 s^−1 | Dr slow (FhuA ΔC/Δ5L_25N): 0.69 ± 0.01 10^7 s^−1 | ΔG (FhuA ΔC/Δ5L_25N; ΔG = RT ln Kd): -3.1 ± 0.1 kcal/mol | q (slope factor or transition steepness) (FhuA ΔC/Δ7L_30N; [3]): 0.17 mM⁻¹ | ΔRh (FhuA ΔC/Δ7L_30N; [4]): 1.5 ± 0.2 nm | p (Hill coefficient) (FhuA ΔC/Δ7L_30N; [5]): 2.3 ± 0.9 | rmax (FhuA ΔC/Δ7L_30N; 200 mM NaCl, 50 mM HEPES): 0.345 ± 0.004 | Rh max (FhuA ΔC/Δ7L_30N; [6]): 2.9 nm | rmin (FhuA ΔC/Δ7L_30N; 200 mM NaCl, 50 mM HEPES): 0.168 ± 0.025 | Kd (FhuA ΔC/Δ7L_30N; [7]): 4.5 ± 1.1 mM | Dr fast (FhuA ΔC/Δ7L_30N): 5.5 ± 1.2 10^7 s^−1 | Dr slow (FhuA ΔC/Δ7L_30N): 0.63 ± 0.05 10^7 s^−1 | ΔG (FhuA ΔC/Δ7L_30N; ΔG = RT ln Kd): -3.2 ± 0.1 kcal/mol

rotational diffusion coefficient, Dr fast (SELENOK U92C): ~ 1.3×10^8 s^−1 | rmin (SELENOK U92C; 200 nM protein): 0.095 ± 0.002 | rotational diffusion coefficient, Dr fast (SELENOS U188S): ~ 1.1×10^8 s^−1 | rmin (SELENOS U188S; 200 nM protein): 0.103 ± 0.002 | apparent Kd relative to the CMC (α-helical proteins): greater than the CMC
SMILES: CCCCCCCCCCCCO[C@@H]1O[C@H](CO)[C@@H](O[C@H]2O[C@H](CO)[C@@H](O)[C@H](O)[C@H]2O)[C@H](O)[C@H]1O [DDM, n-dodecyl-β-D-maltoside]
Aggregation number, Nagg [1]: ~78–149
